This passage reports IC50 and Activity results from ChEMBL document CHEMBL1146538, “Antioxidative glycosides from the leaves of Ligustrum robustum” (J Nat Prod, 2003).

Active and inactive are the calls of the source. The calls are words filed in the database; no cut-off is given here.

Tested on in the first test: not listed separately
As to the kind of experiment: (§1) Antioxidant activity assessed as inhibition of AAPH-induced hemolysis in rat RBC after 3 hrs. As to conditions: erythrocyte. The format is functional, cell-based. In outline:
(§2)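 Rat blood drawn from abdominal aorta; RBC separated by centrifugation (2500 rpm, 10 min), washed three times with five volumes PBS pH 7.4. 2 mL RBC suspension mixed with 2 mL PBS containing varying glycoside amounts, then 1 mL of 400 mM AAPH in PBS; shaken at 37 °C for 3 h. Diluted with 8 mL PBS, centrifuged, supernatant A540 read; % inhibition versus control.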
Regarding `C[C@@H]1O[C@@H](O[C@@H]2[C@@H](O)[C@H](OCCc3ccc(O)c(O)c3)O[C@H](CO)[C@H]2OC(=O)/C=C/c2ccc(O)c(O)c2)[C@H](O)[C@H](O)[C@H]1O` [ACETOSIDE], the IC50 (in general, the point on the concentration scale where inhibition reaches its midpoint) turned out to be 28 µM.

On to `O=c1cc(-c2ccc(O)cc2)oc2cc(O[C@@H]3O[C@H](CO)[C@@H](O)[C@H](O)[C@H]3O)cc(O)c12` [APIGETRIN], for which the half-maximal inhibitory concentration (IC50) is 88.4 µM.

As for `C[C@@H]1O[C@@H](O[C@@H]2[C@@H](O)[C@@H](O)[C@H](O[C@@H]3[C@@H](O)[C@H](OCCc4ccc(O)c(O)c4)O[C@H](CO)[C@H]3OC(=O)/C=C/c3ccc(O)c(O)c3)O[C@H]2C)[C@H](O)[C@H](O)[C@H]1O` [LIGUPURPUROSIDE A], the IC50 stood at 26.3 µM.

`C[C@@H]1O[C@@H](O[C@@H]2[C@@H](O)[C@@H](O)[C@H](O[C@@H]3[C@@H](O)[C@H](OCCc4ccc(O)cc4)O[C@H](CO)[C@H]3OC(=O)/C=C/c3ccc(O)cc3)O[C@H]2C)[C@H](O)[C@H](O)[C@H]1O` [LIGUPURPUROSIDE B]: the IC50 came to 80.4 µM.

In the case of `C/C(=C\CO[C@@H]1O[C@H](CO)[C@@H](OC(=O)/C=C/c2ccc(O)cc2)[C@H](O[C@@H]2O[C@@H](C)[C@H](O)[C@@H](O)[C@H]2O)[C@H]1O)C/C=C\C(C)(C)O` [LIGUROBUSTOSIDE I], the IC50 was 340 µM.

On to `C[C@@H]1O[C@@H](O[C@@H]2[C@@H](O)[C@@H](O)[C@H](O[C@@H]3[C@@H](O)[C@H](OCCc4ccc(O)cc4)O[C@H](CO)[C@H]3O)O[C@H]2C)[C@H](O)[C@H](O)[C@H]1O` [LIGUROBUSTOSIDE M], for which the IC50 worked out at 134 µM.

`C[C@@H]1O[C@@H](O[C@@H]2[C@@H](O)[C@@H](O)[C@H](O[C@@H]3[C@@H](O)[C@H](OCCc4ccc(O)cc4)O[C@H](CO)[C@H]3OC(=O)/C=C/c3ccc(O)c(O)c3)O[C@H]2C)[C@H](O)[C@H](O)[C@H]1O` [LIGUROBUSTOSIDE N]: the half-inhibitory concentration (IC50) is 21.8 µM.

Take `C[C@@H]1O[C@@H](O[C@@H]2[C@@H](O)[C@H](OCCc3ccc(O)cc3)O[C@H](COC(=O)/C=C/c3ccc(O)cc3)[C@H]2O)[C@H](O)[C@H](O)[C@H]1O` [OSMANTHUSIDE B6]: the IC50 turned out to be 91.7 µM.

Turning to `C[C@@H]1O[C@@H](O[C@@H]2[C@@H](O)[C@H](OCCc3ccc(O)cc3)O[C@H](CO)[C@H]2OC(=O)/C=C/c2ccc(O)cc2)[C@H](O)[C@H](O)[C@H]1O` [OSMANTHUSIDE B], the IC50 amounted to 160 µM.

Consider `C[C@@H]1O[C@@H](O[C@H]2[C@H](Oc3cc(O)c4c(=O)cc(-c5ccc(O)cc5)oc4c3)O[C@H](CO)[C@@H](O)[C@@H]2O)[C@H](O)[C@H](O)[C@H]1O` [RHOIFOLIN], for which the half-maximal inhibitory concentration (IC50) worked out at 95.9 µM.

Regarding `Cc1c(C)c2c(c(C)c1O)CCC(C)(C(=O)O)O2` (centres undefined) [TROLOX], the IC50 came out at 101 µM.

The subject of the next test is Erythrocyte. Described as §1. Format: functional, cell-based.
Conditions: not given
Summed up: as §2
Consider `C=C(C)C(=O)CC/C(C)=C/CO[C@@H]1O[C@H](CO)[C@@H](OC(=O)/C=C/c2ccc(O)cc2)[C@H](O[C@@H]2O[C@@H](C)[C@H](O)[C@@H](O)[C@H]2O)[C@H]1O`, for which the result was inactive.

With `CC(C)=CCC/C(C)=C/CO[C@@H]1O[C@H](CO)[C@@H](OC(=O)/C=C/c2ccc(O)cc2)[C@H](O[C@@H]2O[C@@H](C)[C@H](O)[C@@H](O)[C@H]2O)[C@H]1O`, the outcome was inactive.

Take `CC(C)=CCC/C(C)=C/CO[C@@H]1O[C@H](COC(=O)/C=C/c2ccc(O)cc2)[C@@H](O)[C@H](O[C@@H]2O[C@@H](C)[C@H](O)[C@@H](O)[C@H]2O)[C@H]1O`: the outcome was inactive.
